Most compounds without a hit are left out; they make up all but 11% or so of the library.
Diaphorase inh: diaphorase inhibitors and chemical oxidizers, primary screen, counter-screen for diaphorase-coupled primary assays, biochemical, uHTS, resorufin fluorescence; diaphorase resazurin-to-resorufin fluorescence, NADH, 16 min; bacterial (C. kluyveri) enzyme, not human; inhibition, % at 20 µM; 0.69% of 190,000 active;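 active means primary screen inhibition at 20 µM above a set limit, cut at about 50% in these data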
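Assay system: diaphorase enzyme from Clostridium kluyveri; Input: enzyme working solution with 0.14 U/mL diaphorase; Timing: 16 min at room temperature; Technique: resorufin fluorescence, excitation 544 nm, emission 590 nm; Benchmarks: positive control minus NADH, DMSO neutral control.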
Diaphorase act: compounds boosting diaphorase resazurin reduction – biochemical, uHTS, resorufin fluorescence, counter-screen for diaphorase-coupled primary assays, primary screen; 0.005% of 190,000 active; activation factor at 20 µM; Diaphorase/resazurin coupled assay, 16 min; hits give high values; 1 = vehicle wells, 0 = NADH-free wells; AID 1229, 2008;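 active means diaphorase activity raised at least twofold by the compound at 20 µM; inactive means activation factor below 2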
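Test system: Clostridium kluyveri diaphorase, purified enzyme; input: enzyme 0.07 U/mL final; buffer or medium: 50 mM HEPES pH 7.4 with 4.542 mM MgCl2, 0.005% Tween 20; also added: 0.114 mM NADH and 0.1 mM resazurin, final amounts; schedule: 16 min enzyme reaction, ambient temperature; technique: fluorescence of resorufin, 544 nm excitation, 590 nm emission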
L major viab: Leishmania major promastigote growth inhibition, primary screen; 9% of 200,000 active; AID 1063, 2008; Leishmania major promastigotes, resazurin fluorescence viability; inhibition, % at 10 µM;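 further: promastigotes grown with compound for 44 hours at 28 °C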
WT yeast gro inh: growth inhibition of WT strain, primary screen, mitochondrial fusion inhibitor project, WT and mutant strains, chemical genetic; mitochondrial fusion phenotypic screen; inhibition, % at 10 µM; 2.1% of 190,000 active; in the data active means inhibition above about 58%; tested in S. cerevisiae
G6PDH counter: L. mesenteroides G6PDH inhibitors, counter-screen for G6PDH-coupled screening assays, biochemical, Leuconostoc mesenteroides enzyme. glucose-6-phosphate dehydrogenase [Leuconostoc mesenteroides]. Purified L. mesenteroides G6PDH, diaphorase/resazurin coupled fluorescence, 45 min. inhibition, % at 5 µM. 0.12% of 200,000 active. AID 1020, 2008
Hits are given with their value; . = inactive; / = no result shown. Unless noted, no stated cut-off is given here; in the data, active means inhibition above about 50%; inactive means the rest.

SMILES	Diaphorase inh	Diaphorase act	L major viab	WT yeast gro inh	G6PDH counter
O=C(Cn1cnc2cc([N+](=O)[O-])ccc2c1=O)Nc1ccc2c(c1)CCC2	.	.	.	.	.
CCOc1cc(NC(=S)Nc2ccccc2OC)c(OCC)cc1NC(=O)c1ccccc1C	.	.	97	.	.
CCOc1ccc(C(=O)NCC(=O)N2CCc3ccccc3C2)cc1OCC	.	.	.	.	.
COc1ccc(C(=O)NCC(=O)N=Nc2c(O)n(Cc3ccccc3)c3ccccc23)cc1OC	.	.	.	.	.
Cc1ccc(NCC(=O)N/N=C/c2c[nH]c3ccccc23)cc1	.	.	.	.	.
Cc1cc(C=C2C(=O)c3ccccc3C2=O)c(C)n1-c1ccccc1	.	.	.	.	.
O=C(CCN1CCCCC1)NCC1OCCc2ccccc21 (configuration not stated)	.	.	.	.	.
CCC(=O)OCCNc1cc(Sc2nc3ccccc3s2)c2nonc2c1[N+](=O)[O-]	58	.	.	95	.
Cc1ccccc1CSCC(=O)Nc1c(C)n(C)n(-c2ccccc2)c1=O	.	.	.	.	.
CCNC(=O)/C(=C/c1ccc2c(c1)OCO2)NC(=O)c1ccc(Br)cc1	.	.	.	.	.
CCc1ccc(C2NC(=S)NC3=C2C(=O)CC(C)(C)C3)cc1 (configuration not stated)	.	.	.	.	.
CSc1cccc(NC(=S)N(CCCN2CCCC2)Cc2cccn2Cc2ccc(Cl)cc2)c1	.	.	101	74	.
O=C(CN1CCN(Cc2ccccc2)CC1)Nc1ccc(N2CCOCC2)cc1	.	.	.	.	.
c1ccc(-c2nc(NCCCN3CCOCC3)c3ccccc3n2)cc1	.	.	62	.	.
CC12CCC(C(=O)Nc3nc4ccc(Br)cc4s3)(OC1=O)C2(C)C (configuration not stated)	.	.	.	66	.
S=C(Nc1ccccc1Cl)N(Cc1ccccc1)Cc1cccnc1	.	.	91	.	.
CCN1CCN(S(=O)(=O)c2ccc(Cl)c(C(=O)NC(C)(C)C)c2)CC1	.	.	.	.	.
Cc1cc2c3c(c1C)C1(C(=O)N3C(C)(C)CC2C)C(C#N)=C(N)Oc2cc(O)ccc21 (configuration not stated)	.	.	69.8	.	.
CCOc1ccccc1NC(=O)C(=O)N/N=C/c1ccc([N+](=O)[O-])cc1	.	.	.	.	.
CCOc1ccc(C2C(C(=O)c3ccc(C)o3)=C(O)C(=O)N2CCN2CCOCC2)cc1OC (configuration not stated)	.	.	.	.	.
Oc1[nH]c2ccccc2c1N=NC(=S)NCC1CCCO1 (configuration not stated)	.	.	.	.	.
Cc1ccc(Cn2c([N+](=O)[O-])cnc2C)cc1	.	.	.	.	.
O=C(NC(=S)N1CCN(C2CCCCC2)CC1)c1ccccc1	.	.	.	.	.
c1ccc2nc3c(nc2c1)c1ccccc1n3CCN1CCOCC1	.	.	.	.	.
COCC(=O)Nc1ccccc1Br	.	.	54	.	.
SMILES	Diaphorase inh	Diaphorase act	L major viab	WT yeast gro inh	G6PDH counter
CCC(=O)c1ccc(OCc2ccc(C(=O)c3ccccc3)cc2)cc1	.	.	.	.	.
COC(=O)c1ccc(CSc2nc3ccc(C)cc3[nH]2)o1	.	.	87.1	.	.
CCSc1nc2ccccc2c(=O)n1Cc1ccc(F)cc1	.	.	.	.	.
CC(C)(C)C(=O)Nc1ccc(C(=O)NNC(=O)Cc2ccccc2)cc1	.	.	.	.	.
CCOC(=O)c1c(NC(=O)CCl)sc(CN(C)C)c1-c1ccccc1	.	.	91	.	.
COc1cc(/C=N/NC(=O)c2cccnc2)ccc1OCC(=O)Nc1c(C)cc(C)cc1C	.	.	54.2	.	.
CC1=Nc2nc(N3CCCCC3)c(C#N)c3c4c(nc(c23)N1)N(c1ccc(C(C)C)cc1)C(=O)C4	81	.	59	.	.
C=CCn1c(COc2ccc(Cl)cc2)nnc1SCC(=O)N1CC(=O)Nc2ccccc21	.	.	.	.	.
